Experimental data as given in PMC2685149 (Nuclear medicine and biology, 2009).
Several values for one entry are separate records, joined by “and”; a condition that tells them apart may be missing. Equal entries are not always repeated. Bridge positions count the residues as written; N and C are the ends. Square brackets hold non-standard residues; d marks the D form. Peptide text beside a SMILES is read from it. * marks the point of attachment. DOTA = O=C(O)CN1CCN(CC(=O)O)CCN(CC(=O)*)CCN(CC(=O)O)CC1; Nle = CCCC[C@H](N)C(=O)O

Columns and labels:
Stability in mouse serum = type: in vitro ADME; settings: 37°C, 24 h
[1] = system: B16/F10 pulmonary melanoma metastases; settings: mouse, in vivo
[2] = system: flank B16/F1 murine melanoma; settings: cited from earlier work
B16/F10 melanoma cells [3] = assay: Cellular internalization in B16/F10 cells; type: cell-based, murine; settings: after 2 h incubation, 25°C
In short: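 B16/F10 cells were washed with binding medium and incubated at 25°C for 20, 40, 60, 90 and 120 min (n=4) with about 200,000 cpm (0.019 pmol) of HPLC-purified 111In-labelled test peptide. Cells were rinsed with ice-cold PBS/BSA. Surface-bound activity was stripped with pH 4.5 acetate buffer (0.9% NaCl, 0.2% BSA). Cells were then lysed in 1 N NaOH for 5 min, and both fractions were gamma-counted.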

B16/F10 melanoma cells [4] = assay: Cellular efflux in B16/F10 cells; type: cell-based, murine; settings: 2 h after incubating cells in culture media
In short: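 B16/F10 cells were loaded with the HPLC-purified 111In-labelled test peptide for 2 h at 25°C, then rinsed twice with ice-cold pH 7.4 0.2% BSA/0.01 M PBS. Release of radioactivity into the culture medium was then followed. At 20, 40, 60, 90 and 120 min, cell-surface and intracellular activities were collected separately and gamma-counted.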

[5] = Biodistribution in normal C57 mice; type: in vivo; settings: C57, mouse, 0.037 MBq, total radioactivity; for dose excreted: urine, percent injected dose, normal mice, Mean±SD, n=5
[6] = system: B16/F10 pulmonary metastatic melanoma-bearing C57 mice; assay: Biodistribution in B16/F10 pulmonary metastatic melanoma-bearing C57 mice; type: in vivo, mouse; settings: 16 days post the cell injection
In short: (§1)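 Lung metastases were induced in C57 mice by tail-vein injection of 0.2 million cultured B16/F10 cells and used 16 days later. Normal C57 mice served as comparators. Each mouse got 0.037 MBq of HPLC-purified 111In-labelled test peptide by tail vein. Groups of 5 were killed at 2, 4 and 24 h, and organs were weighed and gamma-counted. Blood was taken as 6.5% of body weight. Ratios compare metastatic-lung with normal-lung uptake.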

[7] = as above; type: in vivo, mouse; settings: C57, mouse, 0.037 MBq; for tissue uptake at 4 h / tissue uptake at 24 h / tissue uptake at 2 h: intravenous
In short: as §1

[8] = intestine, iv, total radioactivity
[9] = lung/blood, iv, total radioactivity
[10] = lung/kidney, iv, total radioactivity
[11] = lung/liver, iv, total radioactivity
[12] = lung/muscle, iv, total radioactivity

Question: Which “stability in mouse serum” value (Stability in mouse serum) does the source give for `CCCC[C@@H]1NC(=O)[C@@H](NC(=O)[C@H](CCC(=O)O)NC(=O)CNC(=O)CN2CCN(CC(=O)O)CCN(CC(=O)O)CCN(CC(=O)O)CC2)CCCCNC(=O)C[C@@H](C(N)=O)NC(=O)[C@H](C(C)C)NC(=O)[C@@H]2CCCN2C(=O)[C@H](CCCNC(=N)N)NC(=O)CNC(=O)[C@H](Cc2c[nH]c3ccccc23)NC(=O)[C@H](CCCNC(=N)N)NC(=O)[C@@H](Cc2ccccc2)NC(=O)[C@H](Cc2c[nH]cn2)NC(=O)[C@H](CCC(=O)O)NC1=O` [^111In-DOTA-GlyGlu-CycMSH, ^111In-labeled 1,4,7,10-Tetraazacyclododecane-1,4,7,10-tetraacetic acid-Gly-Glu-c[Lys-Nle-Glu-His-DPhe-Arg-Trp-Gly-Arg-Pro-Val-Asp], metal not drawn] ({DOTA}-GEK[Nle]EH[dF]RWGRPVD-NH2; lactam 3-14; C-terminus assumed) here?
Answer: The value was “stable”.

Question: What about the “accumulation of activity in normal organs in whole-body SPECT/CT image” value [1] of the same compound?
Answer: The value was “extremely low”.

Question: What about the tumor uptake ([2]; 2 h post-injection, flank B16/F1 murine melanoma-bearing mouse model) of the same compound?
Answer: The tumor uptake was 10.40±1.40 % ID/g.

Question: What about the “reduction of renal uptake by negatively-charged -Gly-Glu- linker” value ([2]; 4 h post-injection, without affecting the tumor uptake) of the same compound?
Answer: The value was 44%.

Question: What about the “activity internalized in the cells” value (B16/F10 melanoma cells [3]) of the same compound?
Answer: The value was 79.7±10.1%.

Question: What about the “activity remained inside the cells (efflux)” value (B16/F10 melanoma cells [4]) of the same compound?
Answer: Its value is 90.6±5.3% and ~90%.

Question: And the tissue uptake dose at 2 h ([5]; intestine, iv)?
Answer: The tissue uptake dose at 2 h was 7.08 ± 1.54 %ID.

Question: What about the tissue uptake dose at 4 h ([5]; intestine, iv) of the same compound?
Answer: Its tissue uptake dose at 4 h is 4.65 ± 0.85 %ID.

Question: And the tissue uptake dose at 24 h ([5]; intestine, iv)?
Answer: The tissue uptake dose at 24 h was 0.11 ± 0.08 %ID.

Question: What about the tissue uptake at 2 h ([5]; kidneys, intravenous) of the same compound?
Answer: Its tissue uptake at 2 h is 14.1 ± 2.23 %ID/g.

Question: What about the tissue uptake at 24 h ([5]; kidneys, intravenous) of the same compound?
Answer: Its tissue uptake at 24 h is 13.5 ± 1.48 %ID/g.

Question: What about the tissue uptake at 4 h ([5]; liver, intravenous) of the same compound?
Answer: Its tissue uptake at 4 h is 0.38 ± 0.01 %ID/g.

Question: And the tissue to tissue ratio at 24 h ([5]; lung and muscle, iv)?
Answer: Its tissue to tissue ratio at 24 h is 1.5.

Question: And the tissue to tissue ratio at 2 h ([5]; lung/blood, iv)?
Answer: The tissue to tissue ratio at 2 h was 8.

Question: And the tissue to tissue ratio at 4 h ([5]; lung/blood, iv)?
Answer: Its tissue to tissue ratio at 4 h is 2.5.

Question: What about the tissue to tissue ratio at 24 h ([5]; lung/blood, iv) of the same compound?
Answer: The tissue to tissue ratio at 24 h was 1.

Question: What about the tissue to tissue ratio at 2 h ([5]; lung/kidney, iv) of the same compound?
Answer: The tissue to tissue ratio at 2 h was 0.01.

Question: What about the tissue to tissue ratio at 4 h ([5]; lung/kidney, iv) of the same compound?
Answer: Its tissue to tissue ratio at 4 h is 0.01.

Question: And the tissue to tissue ratio at 4 h ([5]; lung/liver, iv)?
Answer: Its tissue to tissue ratio at 4 h is 0.13.

Question: What about the tissue to tissue ratio at 24 h ([5]; lung/liver, iv) of the same compound?
Answer: The tissue to tissue ratio at 24 h was 0.25.

Question: And the tissue to tissue ratio at 2 h ([5]; lung/muscle, iv)?
Answer: Its tissue to tissue ratio at 2 h is 2.67.

Question: What about the tissue to tissue ratio at 4 h ([5]; lung/muscle, iv) of the same compound?
Answer: Its tissue to tissue ratio at 4 h is 1.67.

Question: And the tissue uptake at 4 h ([5]; skin, intravenous)?
Answer: Its tissue uptake at 4 h is 0.23 ± 0.08 %ID/g.

Question: What about the tissue uptake at 2 h ([5]; stomach, intravenous) of the same compound?
Answer: The tissue uptake at 2 h was 0.14 ± 0.07 %ID/g.

Question: And the dose excreted ([5]; iv, 2 h post-injection)?
Answer: Its dose excreted is 84.7 ± 1.97%.

Question: What about the dose excreted ([5]; iv, 4 h post-injection) of the same compound?
Answer: The dose excreted was 89 ± 0.92%.

Question: And the dose excreted ([5]; iv, 24 h post-injection)?
Answer: Its dose excreted is 96.06 ± 0.53%.

Question: What about the “uptake in metastatic melanoma-bearing lung relative to normal lung” value ([6]; 2 h post-injection) of the same compound?
Answer: Its value is 25.0 times.

Question: And the “uptake in metastatic melanoma-bearing lung relative to normal lung” value ([6]; 4 h post-injection)?
Answer: The value was 36.6 times.

Question: And the “uptake in metastatic melanoma-bearing lung relative to normal lung” value ([6]; 24 h post-injection)?
Answer: The value was 9.7 times.

Question: What about the tissue uptake dose at 2 h [7, 8] of the same compound?
Answer: Its tissue uptake dose at 2 h is 7.7 ± 2.05 %ID.

Question: What about the tissue uptake dose at 4 h [7, 8] of the same compound?
Answer: The tissue uptake dose at 4 h was 5.97 ± 0.48 %ID.

Question: What about the tissue uptake dose at 24 h [7, 8] of the same compound?
Answer: Its tissue uptake dose at 24 h is 0.11 ± 0.03 %ID.

Question: What about the tissue uptake at 4 h ([7]; kidneys, total radioactivity) of the same compound?
Answer: Its tissue uptake at 4 h is 14.5 ± 0.21 %ID/g.

Question: And the tissue uptake at 24 h ([7]; kidneys, total radioactivity)?
Answer: Its tissue uptake at 24 h is 15.1 ± 0.86 %ID/g.

Question: What about the tissue uptake at 4 h ([7]; liver, total radioactivity) of the same compound?
Answer: The tissue uptake at 4 h was 0.45 ± 0.05 %ID/g.

Question: What about the tissue uptake at 4 h ([7]; lung) of the same compound?
Answer: Its tissue uptake at 4 h is 1.83 ± 0.12 %ID/g.

Question: And the tissue uptake at 24 h ([7]; lung)?
Answer: The tissue uptake at 24 h was 0.29 ± 0.06 %ID/g.

Question: What about the tissue to tissue ratio at 2 h [7, 9] of the same compound?
Answer: Its tissue to tissue ratio at 2 h is 16.7.

Question: And the tissue to tissue ratio at 4 h [7, 9]?
Answer: Its tissue to tissue ratio at 4 h is 61.

Question: And the tissue to tissue ratio at 24 h [7, 9]?
Answer: The tissue to tissue ratio at 24 h was 9.67.

Question: And the tissue to tissue ratio at 2 h [7, 10]?
Answer: The tissue to tissue ratio at 2 h was 0.12.

Question: And the tissue to tissue ratio at 4 h [7, 10]?
Answer: The tissue to tissue ratio at 4 h was 0.13.

Question: And the tissue to tissue ratio at 2 h [7, 11]?
Answer: The tissue to tissue ratio at 2 h was 4.76.

Question: And the tissue to tissue ratio at 4 h [7, 11]?
Answer: Its tissue to tissue ratio at 4 h is 4.07.

Question: And the tissue to tissue ratio at 24 h [7, 11]?
Answer: The tissue to tissue ratio at 24 h was 2.23.

Question: And the tissue to tissue ratio at 2 h [7, 12]?
Answer: The tissue to tissue ratio at 2 h was 50.

Question: What about the tissue to tissue ratio at 4 h [7, 12] of the same compound?
Answer: The tissue to tissue ratio at 4 h was 61.

Question: What about the tissue to tissue ratio at 24 h [7, 12] of the same compound?
Answer: Its tissue to tissue ratio at 24 h is 9.67.

Question: What about the tissue uptake at 2 h ([7]; skin, total radioactivity) of the same compound?
Answer: Its tissue uptake at 2 h is 0.26 ± 0.22 %ID/g.

Question: What about the tissue uptake at 4 h ([7]; skin, total radioactivity) of the same compound?
Answer: The tissue uptake at 4 h was 0.36 ± 0.08 %ID/g.

Question: What about the tissue uptake at 2 h ([7]; spleen, total radioactivity) of the same compound?
Answer: Its tissue uptake at 2 h is 0.26 ± 0.07 %ID/g.
